Test results published in ChEMBL document CHEMBL1143672, “Synthesis and pharmacology of site-specific cocaine abuse treatment agents: restricted rotation analogues of methylphenidate” (J Med Chem, 2007).
Counter-ions that a name gives are not always drawn.

Legend:
[1] = target: T1, Sodium-dependent dopamine transporter (Rattus norvegicus, UniProt P23977); assay: Displacement of [3H]WIN-35428 from DAT in Sprague-Dawley rat striatum
[2] = target: Sodium-dependent serotonin transporter (Rattus norvegicus) (UniProt P31652); assay: Displacement of [3H]citalopram from 5HTT in Sprague-Dawley rat cerebrum at 10 uM
Sodium-dependent serotonin transporter (Rattus norvegicus), sequence (P31652 whole entry): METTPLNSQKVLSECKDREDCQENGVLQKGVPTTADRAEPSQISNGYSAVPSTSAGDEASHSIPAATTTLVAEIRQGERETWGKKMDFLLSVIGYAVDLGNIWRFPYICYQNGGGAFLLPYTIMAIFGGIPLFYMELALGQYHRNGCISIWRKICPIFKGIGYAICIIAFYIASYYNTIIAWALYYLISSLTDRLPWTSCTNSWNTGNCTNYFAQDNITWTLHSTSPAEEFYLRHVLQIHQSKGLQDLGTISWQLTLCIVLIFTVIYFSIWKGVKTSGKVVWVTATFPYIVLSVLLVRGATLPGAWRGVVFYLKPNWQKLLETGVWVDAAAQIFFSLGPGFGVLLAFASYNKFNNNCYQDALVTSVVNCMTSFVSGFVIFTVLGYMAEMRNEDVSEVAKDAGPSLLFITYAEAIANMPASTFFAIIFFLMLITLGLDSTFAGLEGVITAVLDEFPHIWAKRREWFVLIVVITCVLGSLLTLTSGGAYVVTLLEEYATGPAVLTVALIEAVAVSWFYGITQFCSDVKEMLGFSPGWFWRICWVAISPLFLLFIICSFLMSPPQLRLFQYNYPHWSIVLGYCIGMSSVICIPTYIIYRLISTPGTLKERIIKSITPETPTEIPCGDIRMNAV

[3] = target: Monoamine transporters; serotonin & dopamine (Rattus norvegicus) (UniProt P31652+P23977); assay: Selectivity for rat DAT over rat 5HTT; assay type: protein assay
Monoamine transporters; serotonin & dopamine (Rattus norvegicus), sequence (P23977 whole entry, looked up): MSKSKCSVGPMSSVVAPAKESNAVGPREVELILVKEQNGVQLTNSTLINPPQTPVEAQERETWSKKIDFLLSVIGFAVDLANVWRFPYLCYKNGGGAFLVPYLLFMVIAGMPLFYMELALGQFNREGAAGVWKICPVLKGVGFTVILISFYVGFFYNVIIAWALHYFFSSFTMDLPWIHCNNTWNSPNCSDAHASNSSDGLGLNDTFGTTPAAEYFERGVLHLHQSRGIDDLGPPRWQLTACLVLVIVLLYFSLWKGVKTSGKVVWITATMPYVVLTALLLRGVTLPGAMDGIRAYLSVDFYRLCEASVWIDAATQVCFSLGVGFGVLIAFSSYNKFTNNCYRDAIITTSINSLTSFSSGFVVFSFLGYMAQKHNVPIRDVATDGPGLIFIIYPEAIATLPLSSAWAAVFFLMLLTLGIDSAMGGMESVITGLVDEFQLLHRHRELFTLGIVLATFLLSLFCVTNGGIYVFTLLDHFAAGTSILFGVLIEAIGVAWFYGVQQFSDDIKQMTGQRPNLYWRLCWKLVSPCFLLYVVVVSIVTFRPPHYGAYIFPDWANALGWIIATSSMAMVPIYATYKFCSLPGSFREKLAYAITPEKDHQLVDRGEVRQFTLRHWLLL
Monoamine transporters; serotonin & dopamine (Rattus norvegicus), sequence (P31652 whole entry, looked up): as the sequence (P31652 whole entry) above

[4] = target: T1, Sodium-dependent dopamine transporter; assay: Inhibition of [3H]DA uptake at DAT in Sprague-Dawley rat striatum
How it was run: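 Uptake of [3H]dopamine into the S1 fraction of rat striatal homogenate; IC50 from curves fit by nonlinear regression.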

[5] = target: Sodium-dependent serotonin transporter (Rattus norvegicus, UniProt P31652); assay: Displacement of [3H]citalopram from 5HTT in Sprague-Dawley rat cerebrum
Sodium-dependent serotonin transporter, sequence (P31652 whole entry): as above
How it was run: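 Rat cortical P2 fraction in 25 mM sodium phosphate, pH 7.7 at 0 °C; 2 nM [3H]citalopram, 3 h at 0 °C; filtration. Nonspecific binding with 1 µM clomipramine. Compounds in water, dilute DMSO or methanol (≤0.3% solvent). Data corrected for filter binding; IC50 by nonlinear regression, Ki by Cheng-Prusoff.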

[6] = target: Monoamine transporters; Norepinephrine & serotonin (Rattus norvegicus) (UniProt P31652+Q9WTR4); assay: Selectivity for rat NET over rat 5HTT; assay type: protein assay
[7] = target: Monoamine transporters; Norepininephrine & dopamine (Rattus norvegicus) (UniProt P23977+Q9WTR4); assay: Selectivity for rat DAT over rat NET; assay type: protein assay
[8] = target: Norepinephrine transporter (Rattus norvegicus, UniProt Q9WTR4); assay: Displacement of [3H]nisoxetine from NET in Sprague-Dawley rat cortical tissue
Norepinephrine transporter, sequence (Q9WTR4 whole entry): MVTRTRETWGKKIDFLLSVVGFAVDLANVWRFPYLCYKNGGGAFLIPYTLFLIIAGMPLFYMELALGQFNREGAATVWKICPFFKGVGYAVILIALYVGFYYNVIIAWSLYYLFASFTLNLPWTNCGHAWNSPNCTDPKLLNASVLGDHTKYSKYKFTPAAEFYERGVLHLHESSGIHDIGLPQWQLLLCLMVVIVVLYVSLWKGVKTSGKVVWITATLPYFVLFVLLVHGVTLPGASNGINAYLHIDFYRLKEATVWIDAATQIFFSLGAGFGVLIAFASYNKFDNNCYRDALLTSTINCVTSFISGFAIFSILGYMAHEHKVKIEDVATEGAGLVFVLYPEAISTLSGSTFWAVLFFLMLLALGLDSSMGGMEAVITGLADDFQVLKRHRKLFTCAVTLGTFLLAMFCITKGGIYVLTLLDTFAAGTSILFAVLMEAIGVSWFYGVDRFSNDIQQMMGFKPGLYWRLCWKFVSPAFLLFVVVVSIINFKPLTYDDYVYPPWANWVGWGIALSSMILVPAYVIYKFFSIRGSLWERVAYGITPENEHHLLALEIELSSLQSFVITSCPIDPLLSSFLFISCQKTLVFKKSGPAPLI

[9] = target: Norepinephrine transporter (Rattus norvegicus) (UniProt Q9WTR4); assay: Displacement of [3H]nisoxetine from NET in Sprague-Dawley rat cortical tissue at 5 uM
Norepinephrine transporter (Rattus norvegicus), sequence (Q9WTR4 as listed by the source): as the sequence (Q9WTR4 whole entry) above

[10] = target: Norepinephrine transporter (Rattus norvegicus) (UniProt Q9WTR4); assay: Displacement of [3H]nisoxetine from NET in Sprague-Dawley rat cortical tissue at 10 uM

T1 sequence (P23977 whole entry): as the sequence (P23977 whole entry, looked up) above

SMILES | Ki [1] | inhibition [2] | Selectivity ratio [3] | IC50 [4] | Ki [5] | Selectivity ratio [6] | Selectivity ratio [7] | Ki [8] | inhibition [9] | inhibition [10]
COC[C@H](c1ccccc1)[C@H]1CCCCN1 (relative stereo) | 89.9 nM | 47.8% | 110 | 281 nM | – | – | – | – | – | –
COC(=O)[C@H](c1ccc(Cl)c(Cl)c1)[C@H]1CCCCN1 | 4.76 nM | – | 140 | 7 nM | 667 nM | – | – | – | – | –
Clc1ccc([C@H]2CCCN3CCCC[C@H]23)cc1Cl (relative stereo) | 3.39 nM | – | 36 | 11 nM | 121 nM | 4.3 | 8.4 | 28.4 nM | – | –
c1ccc([C@H]2CCCN3CCCC[C@H]23)cc1 (relative stereo) | 76.2 nM | – | 67 | 244 nM | 5140 nM | 37 | 1.8 | 138 nM | – | –
O=C1CCN2CCCC[C@@H]2[C@H]1c1ccc(Cl)c(Cl)c1 (relative stereo) | 14 nM | 54% | 710 | – | – | 36 | 20 | 280 nM | – | –
CO[C@@H]1CCN2CCCC[C@@H]2[C@H]1c1ccccc1 | 570 nM | 14% | > 18 | 1850 nM | – | > 4.9 | 3.6 | 2040 nM | 64% | –
O=C1CC[C@H](c2ccccc2)[C@H]2CCCCN12 | – | – | 0.54 | 8490 nM | 3550 nM | < 0.7 | > 0.76 | – | 11% | –
CO[C@H]1CCN2CCCC[C@@H]2[C@H]1c1ccccc1 | 10.8 nM | 73% | 190 | 61 nM | 2070 nM | 32 | 5.9 | 63.7 nM | – | –
CC[C@H]1CCN2CCCC[C@@H]2[C@H]1c1ccc(Cl)c(Cl)c1 | 4.12 nM | – | 48 | – | 199 nM | 2 | 24 | 98.8 nM | – | –
CC[C@@]1(O)CCN2CCCC[C@@H]2[C@H]1c1ccccc1 | 175 nM | 19% | > 57 | – | – | > 6.6 | 8.69 | 1520 nM | – | –
CC[C@H]1CCN2CCCC[C@@H]2[C@H]1c1ccccc1 | 5.51 nM | 86% | 640 | – | 3550 nM | 58 | 11 | 60.8 nM | – | –
CCN1CCCC[C@@H]1[C@H](CO)c1ccccc1 (relative stereo) | 2100 nM | 16.2% | > 4.8 | 10400 nM | – | – | – | – | – | –
OC[C@H](c1ccccc1)[C@H]1CCCCN1 (relative stereo) | 406 nM | 31% | > 25 | 1520 nM | – | – | – | – | – | –
C[C@H]1C[C@H](c2ccccc2)[C@H]2CCCCN2C1 | 178 nM | – | 2.4 | 368 nM | 427 nM | 0.62 | 3.9 | 694 nM | – | –
CCN1CCCC[C@@H]1[C@H](C)c1ccccc1 (relative stereo) | 7610 nM | 11% | > 1.3 | 7960 nM | – | – | > 0.66 | – | 8.3% | –
CC[C@@H]1CCN2CCCC[C@@H]2[C@H]1c1ccc(Cl)c(Cl)c1 | 3.44 nM | – | 83 | – | 286 nM | 2.8 | 30 | 102 nM | – | –

SMILES | Ki [1] | inhibition [2] | Selectivity ratio [3] | IC50 [4] | Ki [5] | Selectivity ratio [6] | Selectivity ratio [7] | Ki [8] | inhibition [9] | inhibition [10]
c1ccc(CC2CCCCN2)cc1 (stereo not given) | 6360 nM | 22% | > 1.6 | 8800 nM | – | – | – | – | – | 36%
COC(=O)[C@H](c1ccccc1Cl)[C@H]1CCCCN1 | 1740 nM | 22.2% | > 5.7 | 2660 nM | – | – | – | – | – | –
O=C1CCN2CCCC[C@@H]2[C@H]1c1ccccc1 (relative stereo) | 908 nM | 5% | > 11 | 12400 nM | – | > 2.5 | 4.4 | 4030 nM | 52% | –
O[C@H]1CCN2CCCC[C@@H]2[C@H]1c1ccc(Cl)c(Cl)c1 | 2.46 nM | – | 68 | – | 168 nM | 6 | 11 | 27.9 nM | – | –
O[C@@H]1CCN2CCCC[C@@H]2[C@H]1c1ccccc1 | 6250 nM | 1% | > 1.6 | 10700 nM | – | – | > 0.8 | – | 23.7% | –
Clc1ccc([C@@H]2CCCN3CCCC[C@H]23)cc1Cl (relative stereo) | 34.6 nM | – | 3 | 87.6 nM | 102 nM | 0.64 | 4.6 | 160 nM | – | –
O[C@H]1CCN2CCCC[C@@H]2[C@H]1c1ccccc1 | 108 nM | 12% | > 93 | 680 nM | – | > 28 | 3.3 | 351 nM | – | –
CC[C@@H]1CCN2CCCC[C@@H]2[C@H]1c1ccccc1 | 27.6 nM | 80% | 87 | – | 2390 nM | 5.8 | 15 | 411 nM | – | –
Clc1ccccc1[C@H]1CCCN2CCCC[C@H]12 (relative stereo) | 480 nM | – | 3.8 | 1260 nM | 1840 nM | 0.67 | 5.7 | 2750 nM | 58% | –
COC(=O)[C@H](c1ccccc1)[C@H]1CCCCN1 [DEXMETHYLPHENIDATE HYDROCHLORIDE] | – | 14% | – | – | – | – | – | 270 nM | – | –
c1ccc(C2CCCNC2)cc1 (stereo not given) | 4560 nM | 53% | 2.2 | 1060 nM | – | 19 | 0.12 | 534 nM | – | –
C[C@@H]1C[C@H](c2ccccc2)[C@H]2CCCCN2C1 | 119 nM | – | 2 | 248 nM | 243 nM | 3.2 | 0.64 | 76 nM | – | –
COC(=O)[C@@H](c1ccc(Cl)c(Cl)c1)[C@H]1CCCCN1 (relative stereo) | 363 nM | – | 7.1 | 317 nM | 2570 nM | – | – | – | – | –
O[C@@H]1CCN2CCCC[C@@H]2[C@H]1c1ccc(Cl)c(Cl)c1 | 35.7 nM | – | 57 | – | 2050 nM | 5.6 | 10 | 367 nM | – | –
OC[C@H](c1ccc(Cl)c(Cl)c1)[C@H]1CCCCN1 (relative stereo) | 3.91 nM | 94.6% | 71 | 22.5 nM | 276 nM | – | – | – | – | –
